Experimental findings from ChEMBL document CHEMBL1136311, “Growth inhibition activity of thioacetal artemisinin derivatives against human umbilical vein endothelial cells” (Bioorg Med Chem Lett, 2003) are described below.

Each structure is given as a SMILES string.

In this assay the test system is HUVEC. Briefly: Inhibitory activity against human umbilical vein endothelial cells (HUVEC) was assayed using MTT colorimetric proliferation assay. It counts as functional, cell-based. The method in brief: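 HUVEC grown in EGM-2 medium with growth factor, seeded at 10,000 cells/well and left 4 h to adhere. Test compounds diluted in the medium were added. Incubation in a 5% CO₂ humidified atmosphere, then viability read by MTT colorimetric proliferation assay. Growth inhibition reported as IC50.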
One may read the IC50 as the concentration at which inhibition is half-maximal. With `CC(=O)S[C@H]1O[C@@H]2O[C@]3(C)CC[C@H]4[C@H](C)CC[C@@H]([C@H]1C)[C@@]24OO3`, it took 4.56 µM to reach half-maximal inhibition (IC50).

`C[C@H]1[C@H](S)O[C@@H]2OC3(C)CC[C@H]4[C@H](C)CC[C@@H]1[C@@]24OO3` (single isomer, unassigned) yielded an IC50 of 1.29 µM.

`C[C@H]1[C@@H]2CC[C@@H](C)[C@@H]3CCC4(C)OO[C@@]23[C@H](O[C@@H]1S(=O)(=O)c1ccccc1)O4` (single isomer, unassigned) displayed an IC50 of 1.74 µM.

`C[C@@H]1[C@@H]2CC[C@@H](C)[C@@H]3CCC4(C)O[C@@H](O[C@@H]1S(=O)(=O)c1ccccc1)[C@]23O4` (single isomer, unassigned) showed a 50% inhibitory concentration (IC50) of over 50 µM.

`C[C@H]1[C@@H](Sc2ccccc2)O[C@@H]2OC3(C)CC[C@H]4[C@H](C)CC[C@@H]1[C@@]24O3` (single isomer, unassigned) registered an IC50 of over 50 µM.

`C[C@H]1[C@H](Oc2ccccc2)O[C@@H]2OC3(C)CC[C@H]4[C@H](C)CC[C@@H]1[C@@]24OO3` (single isomer, unassigned) gave an IC50 of 31 µM.

The compound `C[C@H]1[C@@H](Oc2ccccc2)O[C@@H]2OC3(C)CC[C@H]4[C@H](C)CC[C@@H]1[C@@]24OO3` (single isomer, unassigned) registered an IC50 of 33.8 µM.

Consider `C[C@H]1[C@H](S(=O)(=O)c2ccccc2)O[C@@H]2OC3(C)CC[C@H]4[C@H](C)CC[C@@H]1[C@@]24OO3` (single isomer, unassigned), for which inhibition was half-maximal at 12.8 µM (IC50).

The compound `C[C@H]1[C@H](Sc2ccccc2)O[C@@H]2OC3(C)CC[C@H]4[C@H](C)CC[C@@H]1[C@@]24OO3` (single isomer, unassigned) returned an IC50 of 0.93 µM.

For the compound `C[C@@H]1[C@@H]2CC[C@@H](C)[C@@H]3CCC4(C)OO[C@@]23[C@H](O[C@@H]1S(=O)(=O)c1ccccc1)O4` (single isomer, unassigned), 18.2 µM corresponded to half-maximal inhibition (IC50).

In turn, `C[C@H]1[C@@H](Sc2ccccc2)O[C@@H]2OC3(C)CC[C@H]4[C@H](C)CC[C@@H]1[C@@]24OO3` (single isomer, unassigned) gave an IC50 of 5.24 µM.

As for `C[C@@H]1CC[C@H]2[C@@H](C)C(=O)O[C@@H]3O[C@@]4(C)CC[C@@H]1[C@]32OO4` [ARTEMISININ], the IC50 is over 50 µM.

For the compound `CCO[C@H]1O[C@@H]2O[C@@]3(C)CC[C@H]4[C@H](C)CC[C@@H]([C@H]1C)[C@@]24OO3` [ARTEMOTIL], the IC50 is over 50 µM.

`C[C@H]1[C@@H](O)O[C@@H]2O[C@@]3(C)CC[C@H]4[C@H](C)CC[C@@H]1[C@@]24OO3` [ARTENIMOL]: the IC50 came out at 8.91 µM.

As to `C[C@@H]1CC[C@H]2[C@@H](C)C(=O)O[C@@H]3O[C@@]4(C)CC[C@@H]1[C@]32O4` [DEOXYARTEMISININ], the IC50 was over 50 µM.
